Measured values: ChEMBL document CHEMBL1140883, “Synthesis and antitumor activity of novel amsacrine analogs: the critical role of the acridine moiety in determining their biological activity” (Bioorg Med Chem, 2009)
Activity calls are given as the source filed them. The rule behind the calls is not given here.

What was measured:
MCF7 = assay: Cytotoxicity against human MCF7 cells after 72 hrs by MTT assay; format: functional, cell-based; conditions: MCF7, 72 h
In short: (§1)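 Cells kept in log phase at 37 °C, 5% CO2, in RPMI-1640 with 10% foetal calf serum. Seeded at 3–8 × 10^4 mL^-1 according to growth rate. Treated 72 h with increasing drug concentrations, final solvent 0.5%. MTT read-out as absorbance at 540 nm, expressed as % of untreated control. IC50 taken from dose–survival curves.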

A549 = assay: Cytotoxicity against human A549 cells after 72 hrs by MTT assay; format: functional, cell-based; conditions: A549, 72 h
In short: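 A549 cells kept in log phase at 37 °C, 5% CO2, in F-12 Ham's with 15% foetal calf serum, penicillin 50 units mL^-1 and streptomycin. Seeded at 3–8 × 10^4 mL^-1, then treated 72 h with increasing concentrations, final solvent 0.5%. MTT absorbance at 540 nm as % of untreated control. IC50 taken from dose–survival curves.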

HL-60 = assay: Cytotoxicity against human HL60 cells after 72 hrs by MTT assay; format: functional, cell-based; conditions: HL-60, 72 h; in short: as §1
A-431 = assay: Cytotoxicity against human A431 cells after 72 hrs by MTT assay; format: functional, cell-based; conditions: A-431, 72 h; in short: as §1
2008 = assay: Cytotoxicity against human 2008 cells after 72 hrs by MTT assay; format: functional, cell-based; conditions: Homo sapiens, 2008, 72 h; in short: as §1
Salmonidae = assay: Binding affinity to salmon testes DNA assessed as negative dichroic signal by linear dichroism experiment
In short: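 Flow linear dichroism on salmon testes DNA at 1.5 × 10^-3 M in ETN buffer (10 mM Tris, 10 mM NaCl, 1 mM EDTA, pH 7). DNA orientation by shear gradient at 500–700 rpm. Spectra recorded at 25 °C at [drug]/[DNA] ratios of 0, 0.02, 0.04 and 0.08, each spectrum accumulated four times. DNA concentration from ε260 6600 M^-1 cm^-1.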

## COc1ccc2c(Cl)c3ccc(=O)oc3nc2c1
MCF7
  IC50: 50.1 µM
A549
  IC50: 53.4 µM
HL-60
  IC50: 60.3 µM
A-431
  IC50: > 100 µM
2008
  IC50: > 100 µM

## COc1cc(NS(C)(=O)=O)ccc1Nc1c2ccccc2nc2ccccc12 [AMSACRINE]
MCF7
  IC50: 5.13 µM
A549
  IC50: 3.52 µM
HL-60
  IC50: 1.15 µM
A-431
  IC50: 5.89 µM
Salmonidae
  Activity: Active
2008
  IC50: 4.31 µM

## CS(=O)(=O)Nc1ccc(Nc2c3ccccc3nc3oc(=O)ccc23)cc1
MCF7
  IC50: > 100 µM
A549
  IC50: > 100 µM
HL-60
  IC50: 92.1 µM
A-431
  IC50: 94.1 µM
2008
  IC50: > 100 µM

## O=c1ccc2c(Cl)c3ccccc3nc2o1
MCF7
  IC50: > 100 µM
A549
  IC50: 62.9 µM
HL-60
  IC50: 39.5 µM
A-431
  IC50: 54.3 µM
2008
  IC50: 52.6 µM

## COc1ccc2nc3oc(=O)ccc3c(Nc3ccc(NS(C)(=O)=O)cc3OC)c2c1
MCF7
  IC50: > 100 µM
A549
  IC50: > 100 µM
HL-60
  IC50: 95.2 µM
A-431
  IC50: 85.7 µM
2008
  IC50: > 100 µM

## COc1ccc2c(Nc3ccc(NS(C)(=O)=O)cc3)c3ccc(=O)oc3nc2c1
MCF7
  IC50: > 100 µM
A549
  IC50: > 100 µM
HL-60
  IC50: > 100 µM
A-431
  IC50: 92.7 µM
2008
  IC50: > 100 µM

## COc1ccc2nc3oc(=O)ccc3c(Nc3ccc(NS(C)(=O)=O)cc3)c2c1
MCF7
  IC50: 60.6 µM
A549
  IC50: > 100 µM
HL-60
  IC50: 47.3 µM
A-431
  IC50: 55.6 µM
2008
  IC50: 68.2 µM

## COc1cc(NS(C)(=O)=O)ccc1Nc1c2ccc(=O)oc2nc2c(OC)cccc12
MCF7
  IC50: > 100 µM
A549
  IC50: 81.5 µM
HL-60
  IC50: > 100 µM
A-431
  IC50: > 100 µM
2008
  IC50: > 100 µM

## COc1cccc2c(Nc3ccc(NS(C)(=O)=O)cc3)c3ccc(=O)oc3nc12
MCF7
  IC50: > 100 µM
A549
  IC50: > 100 µM
HL-60
  IC50: > 100 µM
A-431
  IC50: > 100 µM
2008
  IC50: > 100 µM

## COc1ccc2nc3oc(=O)ccc3c(Cl)c2c1
MCF7
  IC50: > 100 µM
A549
  IC50: > 100 µM
HL-60
  IC50: > 100 µM
A-431
  IC50: 97 µM
2008
  IC50: > 100 µM

## COc1cccc2c(Cl)c3ccc(=O)oc3nc12
MCF7
  IC50: 54.1 µM
A549
  IC50: 75.4 µM
HL-60
  IC50: 37.1 µM
A-431
  IC50: 55.3 µM
2008
  IC50: 60.6 µM

## COc1cc(NS(C)(=O)=O)ccc1Nc1c2ccccc2nc2oc(=O)ccc12
MCF7
  IC50: > 100 µM
A549
  IC50: > 100 µM
HL-60
  IC50: > 100 µM
A-431
  IC50: > 100 µM
2008
  IC50: > 100 µM
